Columns and labels:
Homo sapiens = organism: Homo sapiens; assay: Inhibition of sigma2 receptor (unknown origin) at 5 uM by psychoactive drug screening programme assay
[1] = target: D(3) dopamine receptor (Homo sapiens) (UniProt P35462); assay: Inhibition of dopamine D3 receptor (unknown origin) at 5 uM by psychoactive drug screening programme assay
Method in brief: (§1)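 Radioligand binding screen run by PDSP. Displacement of ligand binding was measured with test compound at 5 µM, n=4 per target.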

[2] = target: Mu-type opioid receptor (Homo sapiens) (UniProt P35372); assay: Inhibition of mu opioid receptor (unknown origin) at 5 uM by psychoactive drug screening programme assay; method in brief: as §1
[3] = target: Beta-2 adrenergic receptor (Homo sapiens) (UniProt P07550); assay: Inhibition of adrenergic beta2 receptor (unknown origin) at 5 uM by psychoactive drug screening programme assay; method in brief: as §1
[4] = target: Ionotropic glutamate receptor NMDA 1/2D (Rattus norvegicus) (UniProt P35439+Q62645); assay: Activity at rat recombinant GluN1/GluN2D receptor expressed in Xenopus oocytes assessesed as effect of glycine/glutamate-induced response at 3 uM by two-electrode voltage clamp technique relative to control; assay type: cell-based; conditions: Oocyte
Method in brief: (§2)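 Two-electrode voltage clamp of Xenopus oocytes injected with 1–5 ng cRNA and kept in Barth's solution at 15°C for 2–5 days. Oocytes were perfused with 90 mM NaCl, 1.0 KCl, 0.5 BaCl2, 0.005 EDTA, 10 HEPES, pH 7.4, 23°C, and held at -40 mV. Compound was co-applied at 3 µM with agonist from 20 mM DMSO stocks, final DMSO 0.05–0.5%.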

[5] = target: P2X purinoceptor 2 (Homo sapiens) (UniProt Q9UBL9); assay: Activity at human recombinant purinergic P2X2 receptor expressed in Xenopus oocytes assessed as effect on ATP-induced activation at 3 uM by two-electrode voltage clamp technique relative to control; assay type: cell-based; conditions: Oocyte; method in brief: as §2
[6] = target: Neuronal acetylcholine receptor; alpha4/beta2 (Homo sapiens) (UniProt P17787+P43681); assay: Activity at human recombinant alpha4beta2 nAChR expressed in Xenopus oocytes assessed as effect on acetylcholine-induced activation at 3 uM by two-electrode voltage clamp technique relative to control; assay type: cell-based; conditions: Oocyte; method in brief: as §2
[7] = target: Neuronal acetylcholine receptor subunit alpha-7 (Homo sapiens) (UniProt P36544); assay: Activity at human recombinant alpha7 nAChR expressed in Xenopus oocytes assessed as effect on acetylcholine-induced activation at 3 uM by two-electrode voltage clamp technique relative to control; assay type: cell-based; conditions: Oocyte; method in brief: as §2
[8] = target: Alpha-2A adrenergic receptor (Homo sapiens) (UniProt P08913); assay: Inhibition of adrenergic alpha2A receptor (unknown origin) at 5 uM by psychoactive drug screening programme assay; method in brief: as §1
[9] = target: Beta-3 adrenergic receptor (Homo sapiens) (UniProt P13945); assay: Inhibition of adrenergic beta3 receptor (unknown origin) at 5 uM by psychoactive drug screening programme assay; method in brief: as §1
[10] = target: 5-hydroxytryptamine receptor 1E (Homo sapiens) (UniProt P28566); assay: Inhibition of serotonin 5-HT1E receptor (unknown origin) at 5 uM by psychoactive drug screening programme assay; method in brief: as §1
[11] = target: 5-hydroxytryptamine receptor 1B (Homo sapiens) (UniProt P28222); assay: Inhibition of serotonin 5-HT1B receptor (unknown origin) at 5 uM by psychoactive drug screening programme assay; method in brief: as §1
[12] = target: Nicotinic acetylcholine receptor alpha9/alpha10 (Rattus norvegicus) (UniProt P43144+Q9JLB5); assay: Activity at rat recombinant alpha9alpha10 nAChR expressed in Xenopus oocytes assessed as effect on acetylcholine-induced response at 3 uM by two-electrode voltage clamp technique relative to control; assay type: cell-based; conditions: Oocyte; method in brief: as §2
[13] = target: Glutamate NMDA receptor; Grin1/Grin2a (Rattus norvegicus) (UniProt P35439+Q00959); assay: Activity at rat recombinant GluN1/GluN2A receptor expressed in Xenopus oocytes assessesed as effect of glycine/glutamate-induced response at 3 uM by two-electrode voltage clamp technique relative to control; assay type: cell-based; conditions: Oocyte; method in brief: as §2
[14] = target: Neuronal acetylcholine receptor; alpha3/beta4 (Homo sapiens) (UniProt P30926+P32297); assay: Activity at human recombinant alpha3beta4 nAChR expressed in Xenopus oocytes assessed as effect on acetylcholine-induced activation at 3 uM by two-electrode voltage clamp technique relative to control; assay type: cell-based; conditions: Oocyte; method in brief: as §2
[15] = target: 5-hydroxytryptamine receptor 6 (Homo sapiens) (UniProt P50406); assay: Inhibition of serotonin 5-HT6 receptor (unknown origin) at 5 uM by psychoactive drug screening programme assay
[16] = target: 5-hydroxytryptamine receptor 1D (Homo sapiens) (UniProt P28221); assay: Inhibition of serotonin 5-HT1D receptor (unknown origin) at 5 uM by psychoactive drug screening programme assay; method in brief: as §1
[17] = target: Sodium-dependent noradrenaline transporter (Homo sapiens) (UniProt P23975); assay: Inhibition of norepinephrine transporter (unknown origin) at 5 uM by psychoactive drug screening programme assay; method in brief: as §1
[18] = target: Sigma non-opioid intracellular receptor 1 (Homo sapiens) (UniProt Q99720); assay: Inhibition of sigma1 receptor (unknown origin) at 5 uM by psychoactive drug screening programme assay
[19] = target: 5-hydroxytryptamine receptor 1A (Homo sapiens) (UniProt P08908); assay: Inhibition of serotonin 5-HT1A receptor (unknown origin) at 5 uM by psychoactive drug screening programme assay; method in brief: as §1
[20] = target: Histamine H2 receptor (Homo sapiens) (UniProt P25021); assay: Inhibition of H2 histamine receptor (unknown origin) at 5 uM by psychoactive drug screening programme assay; method in brief: as §1
[21] = target: Muscarinic acetylcholine receptor M1 (Homo sapiens) (UniProt P11229); assay: Inhibition of M1 receptor (unknown origin) at 5 uM by psychoactive drug screening programme assay; method in brief: as §1
[22] = target: Muscarinic acetylcholine receptor M5 (Homo sapiens) (UniProt P08912); assay: Inhibition of M5 receptor (unknown origin) at 5 uM by psychoactive drug screening programme assay; method in brief: as §1
[23] = target: 5-hydroxytryptamine receptor 3A (Homo sapiens) (UniProt P46098); assay: Inhibition of serotonin 5-HT3 receptor (unknown origin) at 5 uM by psychoactive drug screening programme assay
[24] = target: Gamma-aminobutyric acid receptor subunit rho-1 (Homo sapiens) (UniProt P24046); assay: Activity at human recombinant GABA(C) receptor expressed in Xenopus oocytes assessed as effect on GABA-induced activation at 3 uM by two-electrode voltage clamp technique relative to control; assay type: cell-based; conditions: Oocyte; method in brief: as §2
[25] = target: Delta-type opioid receptor (Homo sapiens) (UniProt P41143); assay: Inhibition of delta opioid receptor (unknown origin) at 5 uM by psychoactive drug screening programme assay; method in brief: as §1
[26] = target: 5-hydroxytryptamine receptor 2A (Homo sapiens) (UniProt P28223); assay: Inhibition of serotonin 5-HT2A receptor (unknown origin) at 5 uM by psychoactive drug screening programme assay; method in brief: as §1
[27] = target: Glutamate receptor ionotropic, kainate 2 (Rattus norvegicus) (UniProt P42260); assay: Activity at rat recombinant GluK2 receptor expressed in Xenopus oocytes assessed as effect on glutamate-induced response at 3 uM by two-electrode voltage clamp technique relative to control; assay type: cell-based; conditions: Oocyte; method in brief: as §2
[28] = target: Alpha-1A adrenergic receptor (Homo sapiens) (UniProt P35348); assay: Inhibition of adrenergic alpha1A receptor (unknown origin) at 5 uM by psychoactive drug screening programme assay; method in brief: as §1
[29] = target: Sodium-dependent dopamine transporter (Homo sapiens) (UniProt Q01959); assay: Inhibition of dopamine transporter (unknown origin) at 5 uM by psychoactive drug screening programme assay; method in brief: as §1
Sequence of Sodium-dependent dopamine transporter (Homo sapiens) (Q01959 whole entry): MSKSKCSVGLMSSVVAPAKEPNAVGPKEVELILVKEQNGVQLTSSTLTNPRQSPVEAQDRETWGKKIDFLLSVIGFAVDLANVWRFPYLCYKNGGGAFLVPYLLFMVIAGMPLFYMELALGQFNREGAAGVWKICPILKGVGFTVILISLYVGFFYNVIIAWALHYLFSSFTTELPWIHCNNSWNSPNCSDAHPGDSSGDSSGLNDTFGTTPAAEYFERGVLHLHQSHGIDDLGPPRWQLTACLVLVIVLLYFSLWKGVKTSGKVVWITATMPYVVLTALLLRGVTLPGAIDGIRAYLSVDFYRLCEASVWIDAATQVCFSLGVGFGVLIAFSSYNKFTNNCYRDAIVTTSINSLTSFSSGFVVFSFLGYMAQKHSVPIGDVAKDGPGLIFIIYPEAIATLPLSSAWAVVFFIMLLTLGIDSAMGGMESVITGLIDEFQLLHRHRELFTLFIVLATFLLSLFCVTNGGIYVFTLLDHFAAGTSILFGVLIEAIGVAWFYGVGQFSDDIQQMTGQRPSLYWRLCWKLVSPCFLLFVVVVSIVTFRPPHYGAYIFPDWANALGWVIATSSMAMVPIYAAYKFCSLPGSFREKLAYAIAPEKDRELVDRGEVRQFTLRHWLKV

Sequence of P2X purinoceptor 2 (Homo sapiens) (Q9UBL9 whole entry): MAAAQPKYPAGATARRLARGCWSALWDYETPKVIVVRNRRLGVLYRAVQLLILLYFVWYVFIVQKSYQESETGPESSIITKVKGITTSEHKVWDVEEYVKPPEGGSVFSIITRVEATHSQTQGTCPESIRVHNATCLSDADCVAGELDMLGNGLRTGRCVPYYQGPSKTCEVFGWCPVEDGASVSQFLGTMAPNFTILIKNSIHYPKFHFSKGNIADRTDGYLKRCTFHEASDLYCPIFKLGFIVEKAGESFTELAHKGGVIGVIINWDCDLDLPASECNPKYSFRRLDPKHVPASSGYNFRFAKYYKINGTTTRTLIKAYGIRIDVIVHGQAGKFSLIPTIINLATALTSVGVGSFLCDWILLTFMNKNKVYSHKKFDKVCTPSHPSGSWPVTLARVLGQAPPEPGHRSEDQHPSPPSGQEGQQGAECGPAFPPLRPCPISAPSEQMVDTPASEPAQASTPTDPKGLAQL
Sequence of 5-hydroxytryptamine receptor 1E (Homo sapiens) (P28566 whole entry): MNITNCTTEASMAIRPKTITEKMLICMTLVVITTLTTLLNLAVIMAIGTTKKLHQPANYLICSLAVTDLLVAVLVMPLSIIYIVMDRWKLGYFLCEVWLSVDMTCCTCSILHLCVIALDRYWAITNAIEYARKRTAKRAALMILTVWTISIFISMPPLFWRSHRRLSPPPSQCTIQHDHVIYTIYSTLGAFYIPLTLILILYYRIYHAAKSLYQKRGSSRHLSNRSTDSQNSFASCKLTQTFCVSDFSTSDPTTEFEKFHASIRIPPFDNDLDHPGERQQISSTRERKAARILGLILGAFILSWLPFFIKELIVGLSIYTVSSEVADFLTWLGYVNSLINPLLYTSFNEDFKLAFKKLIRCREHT
Sequence of Neuronal acetylcholine receptor subunit alpha-7 (Homo sapiens) (P36544 whole entry): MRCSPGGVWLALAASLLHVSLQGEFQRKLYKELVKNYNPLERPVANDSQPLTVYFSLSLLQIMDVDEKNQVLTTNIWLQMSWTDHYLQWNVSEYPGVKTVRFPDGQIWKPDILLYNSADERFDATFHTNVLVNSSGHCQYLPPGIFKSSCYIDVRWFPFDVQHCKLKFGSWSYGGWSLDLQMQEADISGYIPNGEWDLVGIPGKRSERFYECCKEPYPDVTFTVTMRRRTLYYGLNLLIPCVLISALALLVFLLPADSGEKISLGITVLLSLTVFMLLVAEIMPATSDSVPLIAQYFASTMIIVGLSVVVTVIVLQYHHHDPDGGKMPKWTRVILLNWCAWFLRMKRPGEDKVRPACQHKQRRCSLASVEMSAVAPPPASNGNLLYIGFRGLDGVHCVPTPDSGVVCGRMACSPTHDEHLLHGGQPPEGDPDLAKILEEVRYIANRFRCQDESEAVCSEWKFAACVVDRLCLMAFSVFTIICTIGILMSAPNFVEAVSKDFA
Sequence of Gamma-aminobutyric acid receptor subunit rho-1 (Homo sapiens) (P24046 whole entry): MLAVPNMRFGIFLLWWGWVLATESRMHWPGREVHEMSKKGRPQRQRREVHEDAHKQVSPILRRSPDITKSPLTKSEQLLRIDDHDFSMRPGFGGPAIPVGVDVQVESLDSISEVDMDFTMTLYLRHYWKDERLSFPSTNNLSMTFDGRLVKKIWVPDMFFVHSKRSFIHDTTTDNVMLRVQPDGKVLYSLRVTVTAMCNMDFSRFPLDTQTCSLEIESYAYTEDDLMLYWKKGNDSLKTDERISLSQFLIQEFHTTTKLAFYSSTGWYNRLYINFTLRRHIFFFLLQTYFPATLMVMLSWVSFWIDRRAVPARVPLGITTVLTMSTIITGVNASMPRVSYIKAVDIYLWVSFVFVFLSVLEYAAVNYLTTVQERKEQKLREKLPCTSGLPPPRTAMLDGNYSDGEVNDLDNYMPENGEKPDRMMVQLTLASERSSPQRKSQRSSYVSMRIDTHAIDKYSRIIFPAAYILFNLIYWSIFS
Sequence of 5-hydroxytryptamine receptor 1B (Homo sapiens) (P28222 whole entry): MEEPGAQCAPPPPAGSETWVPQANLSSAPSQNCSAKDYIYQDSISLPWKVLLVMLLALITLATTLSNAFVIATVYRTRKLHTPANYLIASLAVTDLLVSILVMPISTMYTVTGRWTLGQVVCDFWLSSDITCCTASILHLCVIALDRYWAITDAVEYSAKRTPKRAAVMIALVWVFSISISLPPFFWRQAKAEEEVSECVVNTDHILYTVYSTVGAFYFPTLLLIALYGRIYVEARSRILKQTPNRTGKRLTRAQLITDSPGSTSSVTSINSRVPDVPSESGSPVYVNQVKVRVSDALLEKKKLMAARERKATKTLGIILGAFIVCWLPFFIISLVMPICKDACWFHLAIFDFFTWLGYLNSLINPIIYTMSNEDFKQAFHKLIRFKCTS
Sequence of 5-hydroxytryptamine receptor 6 (Homo sapiens) (P50406 whole entry): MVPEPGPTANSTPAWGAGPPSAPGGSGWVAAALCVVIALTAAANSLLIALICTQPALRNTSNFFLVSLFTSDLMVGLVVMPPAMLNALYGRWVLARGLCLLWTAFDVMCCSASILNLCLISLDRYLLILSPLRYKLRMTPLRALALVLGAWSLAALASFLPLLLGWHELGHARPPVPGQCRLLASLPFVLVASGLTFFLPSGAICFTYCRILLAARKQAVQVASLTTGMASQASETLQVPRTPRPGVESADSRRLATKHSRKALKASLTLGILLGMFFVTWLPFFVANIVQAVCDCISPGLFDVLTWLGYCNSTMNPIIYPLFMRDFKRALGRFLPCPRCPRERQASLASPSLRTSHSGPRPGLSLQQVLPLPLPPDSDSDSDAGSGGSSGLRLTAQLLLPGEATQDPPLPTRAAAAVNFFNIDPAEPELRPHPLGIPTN
Sequence of Glutamate receptor ionotropic, kainate 2 (Rattus norvegicus) (P42260 whole entry): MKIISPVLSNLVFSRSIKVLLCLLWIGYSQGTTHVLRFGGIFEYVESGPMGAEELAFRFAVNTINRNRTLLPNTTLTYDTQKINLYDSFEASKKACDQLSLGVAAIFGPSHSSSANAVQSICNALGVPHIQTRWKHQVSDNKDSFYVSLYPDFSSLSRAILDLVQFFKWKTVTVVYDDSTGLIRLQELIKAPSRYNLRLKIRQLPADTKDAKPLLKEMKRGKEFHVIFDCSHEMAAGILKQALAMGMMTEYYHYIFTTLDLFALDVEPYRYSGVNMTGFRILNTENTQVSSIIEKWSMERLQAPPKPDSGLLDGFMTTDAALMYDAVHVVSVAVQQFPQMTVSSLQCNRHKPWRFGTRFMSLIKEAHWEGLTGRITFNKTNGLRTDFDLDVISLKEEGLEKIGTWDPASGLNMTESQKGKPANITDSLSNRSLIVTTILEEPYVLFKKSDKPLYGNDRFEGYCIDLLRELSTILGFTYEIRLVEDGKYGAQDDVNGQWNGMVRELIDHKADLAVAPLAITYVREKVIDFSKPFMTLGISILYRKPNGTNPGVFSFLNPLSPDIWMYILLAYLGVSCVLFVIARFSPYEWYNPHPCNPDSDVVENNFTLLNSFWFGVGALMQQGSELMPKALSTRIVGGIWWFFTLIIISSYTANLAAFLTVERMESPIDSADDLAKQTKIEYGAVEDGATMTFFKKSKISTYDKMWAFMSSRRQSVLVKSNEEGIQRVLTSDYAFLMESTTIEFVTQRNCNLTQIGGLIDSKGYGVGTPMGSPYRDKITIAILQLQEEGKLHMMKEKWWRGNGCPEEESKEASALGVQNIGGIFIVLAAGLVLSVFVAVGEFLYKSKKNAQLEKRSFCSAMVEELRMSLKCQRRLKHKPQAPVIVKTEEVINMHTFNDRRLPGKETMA
Sequence of Beta-3 adrenergic receptor (Homo sapiens) (P13945 whole entry, looked up): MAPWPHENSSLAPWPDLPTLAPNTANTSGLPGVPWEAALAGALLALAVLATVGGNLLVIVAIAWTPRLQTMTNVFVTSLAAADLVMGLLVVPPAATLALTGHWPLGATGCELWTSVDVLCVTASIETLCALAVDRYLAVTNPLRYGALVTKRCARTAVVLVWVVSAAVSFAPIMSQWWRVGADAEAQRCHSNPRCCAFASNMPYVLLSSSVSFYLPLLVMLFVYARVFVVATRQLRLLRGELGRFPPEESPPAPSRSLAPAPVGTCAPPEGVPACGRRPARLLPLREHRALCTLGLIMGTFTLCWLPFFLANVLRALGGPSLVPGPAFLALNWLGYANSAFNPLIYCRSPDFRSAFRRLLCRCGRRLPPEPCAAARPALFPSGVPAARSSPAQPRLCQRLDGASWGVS
Sequence of Delta-type opioid receptor (Homo sapiens) (P41143 whole entry): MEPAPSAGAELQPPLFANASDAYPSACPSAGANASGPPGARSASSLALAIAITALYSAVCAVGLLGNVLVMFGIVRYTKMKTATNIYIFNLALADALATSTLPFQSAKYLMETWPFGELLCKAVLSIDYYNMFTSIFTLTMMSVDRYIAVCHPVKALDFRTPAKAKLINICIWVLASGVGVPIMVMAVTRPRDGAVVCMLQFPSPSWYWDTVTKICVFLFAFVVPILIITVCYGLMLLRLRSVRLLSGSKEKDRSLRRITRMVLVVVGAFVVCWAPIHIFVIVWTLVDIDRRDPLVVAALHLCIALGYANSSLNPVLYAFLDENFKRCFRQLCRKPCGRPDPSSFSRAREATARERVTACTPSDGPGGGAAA

Which results are given for `COc1ccc(OCC2c3ccc(OCc4ccccc4)cc3CCN2C(=O)c2cccc(Br)c2)cc1` (stereo not given)?
inhibition (Homo sapiens): < 50%; inhibition [1]: < 50%; inhibition [2]: < 50%; inhibition [3]: < 50%; Activity [4]: 213%; Activity [5]: 94%; Activity [6]: 91%; Activity [7]: 90%; inhibition [8]: < 50%; inhibition [9]: < 50%; inhibition [10]: < 50%; inhibition [11]: < 50%; Activity [12]: 92%; Activity [13]: 105%; Activity [14]: 95%; inhibition [15]: < 50%; inhibition [16]: < 50%; inhibition [17]: < 50%; inhibition [18]: < 50%; inhibition [19]: < 50%; inhibition [20]: < 50%; inhibition [21]: < 50%; inhibition [22]: < 50%; inhibition [23]: < 50%; Activity [24]: 99%; inhibition [25]: < 50%; inhibition [26]: < 50%; Activity [27]: 98%; inhibition [28]: < 50%; inhibition [29]: < 50%

Reference: ChEMBL document CHEMBL2396604, “Synthesis and structure activity relationship of tetrahydroisoquinoline-based potentiators of GluN2C and GluN2D containing N-methyl-D-aspartate receptors” (J Med Chem, 2013)
